MIC and Activity data for four molecules are collected here from ChEMBL document CHEMBL4130403, “Thermoactinoamide A, an Antibiotic Lipophilic Cyclopeptide from the Icelandic Thermophilic Bacterium Thermoactinomyces vulgaris” (2017).

The test system of assay [1] is Pseudomonas aeruginosa. As to the kind of experiment: Antibacterial activity against Pseudomonas aeruginosa ATCC 13388 measured after overnight incubation. The class given is functional, organism-based. The essentials: (§1)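 Broth microdilution (liquid growth inhibition) in 96-well plates. Overnight Luria Bertoni preculture from one colony at 37 °C with stirring, adjusted to OD620 0.03; 200 μL suspension added to 2-fold serial dilutions of peptide. Plates incubated overnight at 34 °C with shaking (450 rpm), read at OD620. MIC = lowest concentration giving complete growth inhibition; triplicate; gentamicin positive control.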

Assay [2] has as its system Bacillus cereus. As to the kind of experiment: Antibacterial activity against Bacillus cereus ATCC 14579 measured after overnight incubation. The assay is classed as functional, organism-based. The essentials: as §1
Another assay relates to Staphylococcus aureus. Kind of assay: Antibacterial activity against Staphylococcus aureus ATCC 6538 measured after overnight incubation. The class given is functional. The method, boiled down:
(§2)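 Liquid growth inhibition in 96-well microplates. Each strain was precultured overnight in Luria Bertoni at 37 °C with stirring, then diluted to 0.03 OD at 620 nm. 200 μL of this suspension was added to wells holding 2-fold serial dilutions of peptide. Plates were incubated overnight at 34 °C with shaking at 450 rpm and read at 620 nm. MIC, run in triplicate, is the lowest concentration giving complete growth inhibition.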

The subject of assay [3] is Enterococcus faecalis. Kind of assay: Antibacterial activity against Enterococcus faecalis ATCC 29212 measured after overnight incubation. The assay is classed as functional. The method, boiled down:
as §2

The subject of assay [4] is Enterococcus faecalis. As to the kind of experiment: Antibacterial activity against Enterococcus faecalis ATCC 29212 up to 140 uM measured after overnight incubation. The class given is functional, organism-based. The essentials:
as §2

Assay [5] deals with Bacillus cereus. As to the kind of experiment: Antibacterial activity against Bacillus cereus ATCC 14579 up to 140 uM measured after overnight incubation. The class given is functional, organism-based. The method, boiled down: as §2
Assay [6] deals with Pseudomonas aeruginosa. Kind of assay: Antibacterial activity against Pseudomonas aeruginosa ATCC 13388 up to 140 uM measured after overnight incubation. The class given is functional, organism-based. The essentials: as §2
Assay [7] relates to Klebsiella pneumoniae. Kind of assay: Antibacterial activity against Klebsiella pneumoniae ATCC 11296 up to 140 uM measured after overnight incubation. The class given is functional, organism-based. Particulars: Klebsiella pneumoniae subsp. ozaenae. The method, boiled down: as §2
Assay [8] concerns Escherichia coli. As to the kind of experiment: Antibacterial activity against Escherichia coli ATCC 8739 up to 140 uM measured after overnight incubation. The class given is functional, organism-based. The method, boiled down:
as §2

The test system of assay [9] is Escherichia coli. As to the kind of experiment: Antibacterial activity against Escherichia coli ATCC 8739 measured after overnight incubation. The class given is functional. The method, boiled down:
as §2

Assay [10] has as its system Klebsiella pneumoniae. Kind of assay: Antibacterial activity against Klebsiella pneumoniae ATCC 11296 measured after overnight incubation. The class given is functional, Klebsiella pneumoniae subsp. ozaenae. The essentials:
as §2

In brackets after ≈: the same amount, converted by molar mass. Activity calls are given as the source filed them. No cut-off for these calls is given here.

For GENTAMICIN, the MIC against Pseudomonas aeruginosa [1] came out at 10.5 µM; with Bacillus cereus [2], 17.2 µM.
Turning to `CC1(C)S[C@@H]2[C@H](NC(=O)[C@H](N)c3ccccc3)C(=O)N2[C@H]1C(=O)O` [AMPICILLIN], the MIC with Staphylococcus aureus was found to be 0.11 µM (≈ 0.0384 µg/mL); in the assay with Enterococcus faecalis [3], 4.59 µM (≈ 1.6 µg/mL).
In the case of `CC[C@H](C)[C@H]1NC(=O)[C@H](CC(C)C)NC(=O)[C@@H](CC(C)C)NC(=O)[C@H](CC(C)C)NC(=O)[C@H](C(C)C)NC(=O)[C@@H](Cc2ccc(O)cc2)NC1=O`, the outcome in the assay with Enterococcus faecalis [4], with Bacillus cereus [5], in the assay on Pseudomonas aeruginosa [6], with Klebsiella pneumoniae [7] and in the assay with Escherichia coli [8] was inactive. Further, the MIC with Staphylococcus aureus was determined as 35 µM (≈ 25 µg/mL).
For the molecule `O=C(N[C@H](CO)[C@H](O)c1ccc([N+](=O)[O-])cc1)C(Cl)Cl` [CHLORAMPHENICOL], the MIC with Escherichia coli [9] was determined as 19.3 µM (≈ 6.24 µg/mL); in the assay on Klebsiella pneumoniae [10], 3.17 µM (≈ 1.02 µg/mL).
